Laboratory results: paper PMC8513424 (Laryngoscope Investigative Otolaryngology, 2021)

Columns and labels:
[1] = system: patients with NF2 or sporadic meningioma; assay: Pilot 1 safety and tolerability; assay type: in vivo, human
Procedure, shortened: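 Pilot 1 was a subset of a phase I, 3 + 3 dose-escalation study of the oral test compound in solid tumors. Dosing started at 30 mg three times weekly for 3 weeks, then 1 week off, per 28-day cycle. Adults (≥18 y, ECOG 0-1) had NF2-associated or sporadic VS/meningioma with ≥15% volumetric growth on pre-enrollment MRI. Toxicities were graded by CTCAE v4.0.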

[2] = system: patients with sporadic VS or meningioma; assay: Pilot 2 safety and tolerability; assay type: in vivo, human
Procedure, shortened: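 Phase 0 pre-surgical study: 40 mg of the test compound orally three times weekly for 3 weeks before planned VS/meningioma resection. Adults >18 y had ECOG 0-1, normal organ and marrow function, and could swallow capsules. Excluded were pregnancy, malabsorption, chronic corticosteroids, prolonged QT, active infection, and concurrent antineoplastic therapy or radiotherapy.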

[3] = Pilot 2 plasma AR‐42 concentration by LC‐MS/MS; assay type: in vivo, human; conditions: 40 mg; for Concentration in plasma, Before surgery: mean of three trials
Procedure, shortened: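 Dosing was 40 mg orally three times weekly for 3 weeks before surgery. Venous blood was drawn at induction of anesthesia and again at tumor removal (about 3-4 h after surgery start). Plasma was separated by cold centrifugation and kept frozen. Drug was quantified by LC-MS/MS against a standard curve, as the mean of three runs. Pre-operative and removal-time levels were compared by paired t-test (P ≤ .05).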

[4] = system: patients with multiple myeloma, and T‐ and B‐cell lymphomas; conditions: three times weekly for 3 weeks of a 28‐day cycle; cited from earlier work
[5] = system: patients with advanced solid tumors; conditions: cited from earlier work

With `CC(C)[C@H](C(=O)Nc1ccc(C(=O)NO)cc1)c1ccccc1` [AR‐42] the “Dose‐limiting toxicity” value ([1]; Patient 1.7, 80 mg, after 10 days of treatment, or 5 doses) was “grade 4 psychiatric disorder”, the Tolerability ([1]; Pilot 1, 60 mg) was “generally well tolerated” and the “Arrhythmias or QT prolongations” value ([1]; Pilot 1, 60‐80 mg) was “no reported arrhythmias or QT prolongations of any grade”. For the same molecule, the “Arrhythmias or QT changes” value ([2]; Pilot 2, 40 mg) was “no arrhythmias or QT changes”, the “Grade 3 or 4 toxicities” value ([2]; Pilot 2, 3 weeks at 40 mg) was “no grade 3 or 4 toxicities” and the “Concentration in plasma, At tumor removal” value ([3]; Patient # 2.1 (VS)) was 303.7 nM. The “Concentration in plasma, Before surgery” value ([3]; Patient # 2.1 (VS)) was 362.3 nM, the “Concentration in plasma, At tumor removal” value ([3]; Patient # 2.2 (VS)) was 121.1 nM and the “Concentration in plasma, Before surgery” value ([3]; Patient # 2.2 (VS)) was 224.2 nM. For the same molecule, the “Concentration in plasma, At tumor removal” value ([3]; Patient # 2.4 (VS)) was 36.8 nM, the “Concentration in plasma, Before surgery” value ([3]; Patient # 2.4 (VS)) was 61.8 nM and the “Concentration in plasma, At tumor removal” value ([3]; Patient # 2.6 (VS)) was 3.4 nM. For the same molecule, the “Concentration in plasma, Before surgery” value ([3]; Patient # 2.6 (VS)) was 3.5 nM, the “Concentration in plasma, At tumor removal” value ([3]; Patient # 2.7 (meningioma)) was 72.9 nM and the “Concentration in plasma, Before surgery” value ([3]; Patient # 2.7 (meningioma)) was 99.1 nM. The “Plasma concentration of AR‐42” value ([3]; first three patients with VS, before and at tumor removal) was 62 to 360 nM, the “Plasma level after anesthesia” value ([3]; patient with meningioma) was 73 nM and the “Plasma level before anesthesia” value ([3]; patient with meningioma) was 99 nM. The “Maximum tolerated dose (MTD)” value [4] was 40 mg, the “Dose‐limiting toxicities (DLTs)” value ([5]; 30, 60 or 80 mg orally) was “grade 3 thrombocytopenia and grade 4 psychosis” and the “Median progression‐free survival” value ([5]; NF2 and non‐NF2 meningioma subset, RECIST, 95% CI: 1.9—not reached) was 9.1 months. For the same molecule, the “Most common treatment‐related adverse events” value [5] was “cytopenias, fatigue, and nausea” and the “Recommended phase II dose” value ([5]; daily, three times weekly for 3 weeks of a 28‐day cycle) was 60 mg.
